Measured values from ChEMBL document CHEMBL2406932, “Heteroaromatic and aniline derivatives of piperidines as potent ligands for vesicular acetylcholine transporter” (J Med Chem, 2013).

Columns and labels:
[1] = molecular target: Sigma non-opioid intracellular receptor 1 (Cavia porcellus, UniProt Q60492); test: Displacement of (+)- [3H]pentazocine from sigma 1 receptor expressed in guinea pig brain membrane homogenates by scintillation counting analysis; type: cell membranes
[2] = Displacement of [3H]DTG from sigma 2 receptor in rat liver membrane homogenates after 120 mins by scintillation counting analysis; type: cell membranes
Outline: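 Rat liver membrane homogenate (~300 µg protein) with ~5 nM [3H]DTG plus 1 µM (+)-pentazocine to block sigma-1 sites, 120 min at room temperature, pH 7.4 Tris buffer. Nonspecific binding taken with 10 µM haloperidol. Filtration and scintillation counting.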

[3] = molecular target: T1, Vesicular acetylcholine transporter (Homo sapiens, UniProt Q16572); test: Displacement of (-)-[3H]vesamicol from human VAChT expressed in rat PC12 cell membrane after 20 hrs; type: cell membranes, PC-12
T1 sequence (Q16572 whole entry): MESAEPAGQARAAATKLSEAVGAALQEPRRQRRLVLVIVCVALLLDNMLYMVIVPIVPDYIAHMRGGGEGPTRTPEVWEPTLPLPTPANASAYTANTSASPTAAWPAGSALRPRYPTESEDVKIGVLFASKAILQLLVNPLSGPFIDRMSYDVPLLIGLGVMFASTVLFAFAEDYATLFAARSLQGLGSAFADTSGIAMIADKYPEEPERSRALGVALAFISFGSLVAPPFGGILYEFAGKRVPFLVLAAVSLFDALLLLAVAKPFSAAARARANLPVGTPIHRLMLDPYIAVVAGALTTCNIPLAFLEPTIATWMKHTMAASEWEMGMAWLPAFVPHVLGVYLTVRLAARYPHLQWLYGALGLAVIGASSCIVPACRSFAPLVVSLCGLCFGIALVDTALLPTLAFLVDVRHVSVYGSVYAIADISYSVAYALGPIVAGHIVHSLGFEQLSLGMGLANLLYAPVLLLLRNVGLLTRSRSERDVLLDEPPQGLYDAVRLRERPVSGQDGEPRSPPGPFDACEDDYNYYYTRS

PC-12 [4] = test: Selectivity ratio, ratio of Ki for sigma 1 receptor in guinea pig brain homogenates to Ki for human VAChT expressed in rat PC12 cells; type: cell-based
PC-12 [5] = test: Selectivity ratio, ratio of Ki for sigma 2 receptor in rat liver homogenates to Ki for human VAChT expressed in rat PC12 cells; type: cell-based
[6] = tested as the 11C-labelled form

Sigma non-opioid intracellular receptor 1, sequence (Q60492 whole entry): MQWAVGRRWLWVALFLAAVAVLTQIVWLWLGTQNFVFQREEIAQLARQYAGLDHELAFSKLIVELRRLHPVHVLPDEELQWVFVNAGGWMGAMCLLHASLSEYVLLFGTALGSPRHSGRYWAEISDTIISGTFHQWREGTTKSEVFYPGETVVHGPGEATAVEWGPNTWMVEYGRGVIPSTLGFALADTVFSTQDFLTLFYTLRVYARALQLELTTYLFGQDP

Compound | Ki [1] | Ki [2] | Ki [3] | Ratio Ki (PC-12 [4]) | Ratio Ki (PC-12 [5]) | Ratio Ki (PC-12 [4]; [6]) | Ratio Ki (PC-12 [5]; [6]) | Ki ([3]; pc-12)
COc1ccc(C(=O)C2CCN([C@@H]3Cc4ccccc4C[C@H]3O)CC2)cn1 (racemic) | 986 nM | 2570 nM | 8.36 nM | – | – | – | – | –
COc1cccnc1C(=O)C1CCN([C@@H]2Cc3ccccc3C[C@H]2O)CC1 (racemic) | 21000 nM | 1560 nM | – | 170 | 13 | – | – | –
O=C(c1ncccc1OCCF)C1CCN([C@@H]2Cc3ccccc3C[C@H]2O)CC1 (racemic) | 20000 nM | 303 nM | – | 260 | 4 | – | – | –
COc1ccc(C(=O)C2CCN([C@@H]3Cc4c(N)cccc4C[C@H]3O)CC2)cn1 (racemic) | 5680 nM | 10800 nM | 23.3 nM | 120 | 220 | – | – | –
CNc1ccc(C(=O)C2CCN([C@H]3Cc4ccccc4C[C@@H]3O)CC2)cc1 | – | – | – | – | – | 1270 | 14700 | –
Cn1ccc(C(=O)C2CCN([C@@H]3Cc4ccccc4C[C@H]3O)CC2)c1 (racemic) | 3040 nM | 7710 nM | – | – | – | – | – | –
CNc1ccc(C(=O)C2CCN([C@@H]3Cc4ccccc4C[C@H]3O)CC2)cc1 (racemic) | 305 nM | 6180 nM | – | 100 | 2000 | – | – | –
Nc1ccc(C(=O)C2CCN([C@@H]3Cc4ccccc4C[C@H]3O)CC2)cc1 (racemic) | – | – | – | – | – | – | – | 1.68 nM
O=C(c1cccnc1)C1CCN([C@@H]2Cc3ccccc3C[C@H]2O)CC1 (racemic) | 12900 nM | 3030 nM | – | 540 | 130 | – | – | –
O=C(c1ccc(OCCF)nc1)C1CCN([C@@H]2Cc3ccccc3C[C@H]2O)CC1 (racemic) | 2120 nM | 1860 nM | – | 56 | 49 | – | – | –
O=C(c1ccc(F)cc1)C1CCN([C@@H]2Cc3ccccc3C[C@H]2O)CC1 (relative stereo) | – | 251 nM | – | – | – | – | – | –
O=C(c1cccs1)C1CCN([C@@H]2Cc3ccccc3C[C@H]2O)CC1 (racemic) | – | – | 5 nM | – | – | – | – | –
Cn1cccc1C(=O)C1CCN([C@@H]2Cc3cccc(N)c3C[C@H]2O)CC1 (racemic) | 9240 nM | 11400 nM | – | 4 | 4.9 | – | – | –
Cn1ccc(C(=O)C2CCN([C@@H]3Cc4ccccc4C[C@H]3O)CC2)cc1=O (racemic) | 3350 nM | 2120 nM | – | 51 | 32 | – | – | –
O=C(c1ccccc1)C1CCN([C@@H]2Cc3ccccc3C[C@H]2O)CC1 (racemic) | – | 320 nM | – | 51 | 74 | – | – | –
Cn1cccc1C(=O)C1CCN([C@@H]2Cc3c(N)cccc3C[C@H]2O)CC1 (racemic) | 7660 nM | 6990 nM | – | 200 | 180 | – | – | –
Nc1cccc2c1C[C@@H](N1CCC(C(=O)c3cccnc3)CC1)[C@H](O)C2 (racemic) | 20300 nM | 5080 nM | 118 nM | 170 | 43 | – | – | –
O=C(c1ccc(F)nc1)C1CCN([C@@H]2Cc3ccccc3C[C@H]2O)CC1 (racemic) | 682 nM | 1750 nM | – | 26 | 67 | – | – | –
Cc1ccc(C(=O)C2CCN([C@@H]3Cc4ccccc4C[C@H]3O)CC2)cn1 (racemic) | 2120 nM | 3770 nM | – | – | – | – | – | –
CN(C)c1ccc(C(=O)C2CCN([C@@H]3Cc4ccccc4C[C@H]3O)CC2)cc1 (racemic) | 40.9 nM | 4080 nM | – | 44 | 4400 | – | – | –
Cn1c(C(=O)C2CCN([C@@H]3Cc4ccccc4C[C@H]3O)CC2)cccc1=O (racemic) | 2160 nM | 3340 nM | – | 12 | 18 | – | – | –
O=C(c1cncc(F)c1)C1CCN([C@@H]2Cc3ccccc3C[C@H]2O)CC1 (racemic) | 709 nM | 1690 nM | – | 70 | 170 | – | – | –
Cc1ccc(C(=O)C2CCN([C@@H]3Cc4c(N)cccc4C[C@H]3O)CC2)cn1 (racemic) | – | 27500 nM | 48 nM | – | – | – | – | –
CNc1ccc(C(=O)C2CCN(C3Cc4ccccc4CC3O)CC2)cc1 (single isomer, unassigned; (+)) | 1170 nM | 7760 nM | 19 nM | 61.5 | 408 | – | – | –
Cn1cccc1C(=O)C1CCN([C@@H]2Cc3ccccc3C[C@H]2O)CC1 (racemic) | 1300 nM | 2550 nM | – | 71 | 140 | – | – | –
O=C(c1cccnc1F)C1CCN([C@@H]2Cc3ccccc3C[C@H]2O)CC1 (racemic) | 1300 nM | 3530 nM | – | – | 280 | – | – | –
